Measurements gathered from unrelated publications.
Each line is one published result; the experiments were not run side by side.
Cell line: HeLa
Effect on: cell growth or viability

| SMILES | test | conditions | CC50 |
| --- | --- | --- | --- |
| CCOP(=O)(OCC)[C@@H]1C[C@@H](n2cc(C(=O)OC)nn2)ON1C (relative stereo) |  | 72 h | > 250 µM |
| CN1CC[C@H](c2c(O)cc(O)c3c(=O)cc(-c4ccccc4Cl)oc23)[C@H](O)C1 | MTT | 72 h | 0.12 µM |
| COCCN1CCN(c2nc(SCCc3ccccc3)c(C#N)c3c2COC(C)(C)C3)CC1 |  |  | < 50 µM |
| O=C(O)c1ccc(O)c2ncccc12 |  |  | > 1000 µM |
| CSSc1ccccc1C(=O)O | MTT | 48 h | 409 µM |
| COC(=O)[C@@H]1Cc2c([nH]c3ccccc23)[C@@H](c2ccc3c(c2)OCO3)N1 | MTT | 48 h | 10 µg/mL |
| Cc1nc2ccc(Cl)cn2c1C(=O)N1CCN(Cc2cn(-c3ccc(Br)cc3)nn2)CC1 | resazurin |  | > 100 µM |
| CCOP(=O)(OCC)[C@@H]1C[C@@H](n2cc(Cn3cnc4c(N)ncnc43)nn2)ON1C (racemic) |  | 72 h | > 250 µM |
| Cc1nc2ccc(Cl)cn2c1C(=O)N1CCN(Cc2cn(-c3ccc(F)c(Cl)c3)nn2)CC1 | resazurin |  | > 100 µM |
| O=[N+]([O-])c1ccc(-c2nc3cccc(O)c3[nH]2)o1 | resazurin | 72 h | 20 µM |
| Cc1nc2ccc(Cl)cn2c1C(=O)N1CCN(Cc2cn(-c3ccccc3Cl)nn2)CC1 | resazurin |  | > 100 µM |
| CCOP(=O)(OCC)[C@@H]1C[C@@H](n2cc(-c3nccn3C)nn2)ON1C |  | 72 h | > 250 µM |
| Cc1nc2ccc(Cl)cn2c1C(=O)N1CCN(Cc2cn(-c3ccccc3F)nn2)CC1 | resazurin |  | > 100 µM |
| COC(=O)c1ccnc(C(=O)OC)c1 |  |  | > 1000 µM |
| CCOP(=O)(OCC)[C@@H]1C[C@H](n2cc(Cn3cc(C)c(=O)[nH]c3=O)nn2)ON1C (racemic) |  | 72 h | > 250 µM |
| Cc1ccn2c(C(=O)N3CCN(Cc4cn(-c5ccc(Br)cc5)nn4)CC3)c(C)nc2c1 | resazurin |  | > 100 µM |
